Test results published in ChEMBL document CHEMBL1128436, “Synthesis and biological evaluation of a new series of sterols as potential hypocholesterolemic agents” (1995).
Activity calls are given as the source filed them. No cut-off for these calls is given here.

Experiments:
[1] = target: Low-density lipoprotein receptor (Homo sapiens) (UniProt P01130); assay: Capability of derepressing the transcription of human Low density lipoprotein receptor promoter in the presence of 25-hydroxycholesterol in CHO cells by luciferase assay; NA= Not active within the test range 0-20 ug/mL; format: cell-based
In short: (§1)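 Stably transfected CHO clone S27/B30 (LDL receptor promoter fused to firefly luciferase), grown to confluence (2-3 days, 37 °C, 5% CO2). Then 24 h in serum-free assay medium (DMEM/Ham's F-12 3:1, 0.5% bovine albumin) with 25-hydroxycholesterol 0.5 μg/mL plus compound at 0.30-20 μg/mL from ethanol stock, triplicate wells. Lysate luciferase peak light per μg protein (Coomassie). EC30 = concentration giving 30% rise over control. MA = % specific induction at 20 μg/mL.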

CHO [2] = assay: Capability of derepressing the transcription of SV40 promoter in CHO cells by luciferase assay; NA= Not active within the test range 0-20 ug/mL; format: functional, cell-based; details: Cricetulus griseus
In short: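 Counter-screen in CHO clone SV40/LN9, with luciferase driven by the SV40 promoter. Confluent monolayers were given compound at 0.30-20 μg/mL for 24 h in serum-free albumin assay medium, triplicate wells. Lysates were read for luciferase peak luminescence, normalized to lysate protein.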

[3] = target: Low-density lipoprotein receptor (Homo sapiens) (UniProt P01130); assay: Capability of derepressing the transcription of Low density lipoprotein receptor promoter in the presence of 25-hydroxycholesterol in CHO cells measured as maximum activity at 20 ug/mL; format: cell-based; in short: as §1
[4] = target: Low-density lipoprotein receptor (Homo sapiens) (UniProt P01130); assay: Capability of derepressing the transcription of human Low density lipoprotein receptor promoter in the presence of 25-hydroxycholesterol in CHO cells by luciferase assay; format: cell-based; in short: as §1
CHO [5] = assay: In vitro [1-14C]-acetate]-cholesterol biosynthesis inhibition assay (14CACBI) in CHO cells; neg = Negative :no effect on biosynthesis of cholesterol; format: functional, cell-based; details: Cricetulus griseus
In short: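 Confluent CHO cells in replicate 100 mm dishes were held 20 h in assay medium without 25-hydroxycholesterol, with ethanol vehicle (0.5% v/v) or compound at 20 μg/mL. [1-14C]acetate was then added (final 1 μCi/mL) for 4 h more. Cells were scraped and sonicated, lipids separated, and the cholesterol band scraped and counted by scintillation.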

Cricetinae gen. sp. [6] = assay: Total serum cholesterol level with relative to the control value (333(23)) in hamsters at a dose of 0.2% of diet for 1 week; format: functional, Cricetulus griseus
Mesocricetus auratus [7] = species on record: Mesocricetus auratus; assay: Serum cholesterol level change relative to the control value (333(23)) in hamsters at a dose of 0.2% of diet for 1 week
Cricetinae gen. sp. [8] = assay: Total serum cholesterol level with relative to the control value (366(24)) in hamsters at a dose of 0.2% of diet for 1 week; format: functional, Cricetulus griseus
Mesocricetus auratus [9] = species on record: Mesocricetus auratus; assay: Serum cholesterol level change relative to the control value (366(24)) in hamsters at a dose of 0.2% of diet for 1 week

Low-density lipoprotein receptor (Homo sapiens), sequence (P01130 whole entry, the tested form may be a part): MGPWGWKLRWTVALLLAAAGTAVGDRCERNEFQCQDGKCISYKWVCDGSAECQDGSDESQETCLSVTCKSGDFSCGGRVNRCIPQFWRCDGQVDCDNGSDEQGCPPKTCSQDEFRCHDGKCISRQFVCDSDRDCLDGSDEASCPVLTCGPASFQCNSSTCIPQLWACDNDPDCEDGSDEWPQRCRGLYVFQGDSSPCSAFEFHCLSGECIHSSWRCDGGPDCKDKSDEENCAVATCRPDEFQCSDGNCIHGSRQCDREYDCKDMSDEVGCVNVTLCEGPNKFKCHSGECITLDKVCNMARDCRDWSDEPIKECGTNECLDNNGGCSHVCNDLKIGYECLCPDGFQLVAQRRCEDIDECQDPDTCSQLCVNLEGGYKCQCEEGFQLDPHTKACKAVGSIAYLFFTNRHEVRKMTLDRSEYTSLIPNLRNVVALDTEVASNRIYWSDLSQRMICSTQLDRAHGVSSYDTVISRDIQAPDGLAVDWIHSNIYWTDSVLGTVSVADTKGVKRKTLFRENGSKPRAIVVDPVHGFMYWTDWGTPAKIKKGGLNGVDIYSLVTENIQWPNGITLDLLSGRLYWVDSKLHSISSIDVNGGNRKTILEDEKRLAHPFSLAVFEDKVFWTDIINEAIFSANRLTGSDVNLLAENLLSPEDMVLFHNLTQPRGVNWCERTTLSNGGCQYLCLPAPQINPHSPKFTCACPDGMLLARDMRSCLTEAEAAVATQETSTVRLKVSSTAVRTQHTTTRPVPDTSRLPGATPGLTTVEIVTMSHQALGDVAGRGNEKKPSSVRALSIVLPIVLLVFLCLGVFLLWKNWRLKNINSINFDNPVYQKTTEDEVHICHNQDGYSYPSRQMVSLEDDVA

Row | Structure (SMILES) | EC30 [1] | MA [3] | EC30 [4] | Activity (CHO [2]) | further results
1 | CC(C)CCC[C@@H](C)[C@H]1CC[C@H]2[C@@H]3CCC4[C@H](Cc5ccc(Cl)cc5)[C@H](O)CC[C@]4(C)[C@H]3CC[C@]12C (stereo partly specified) | – | 63% | 42 µM | inactive | –
2 | CC(C)CCC[C@@H](C)[C@H]1CC[C@H]2[C@@H]3CCC4[C@H](Cc5cccc(F)c5)[C@H](O)CC[C@]4(C)[C@H]3CC[C@]12C (stereo partly specified) | inactive | – | – | – | –
3 | CC(C)CCC[C@@H](C)[C@H]1CC[C@H]2[C@@H]3CCC4[C@H](C/C=C/Cl)[C@H](O)CC[C@]4(C)[C@H]3CC[C@]12C (stereo partly specified) | – | 169% | 2 µM | inactive | Activity (CHO [5]): Negative; Total cholesterol (Cricetinae gen. sp. [6]): 185 mg/dL; Relative change (Mesocricetus auratus [7]): -44%
4 | CC(C)CCC[C@@H](C)[C@H]1CC[C@H]2[C@@H]3CCC4[C@H](Cc5cccc(I)c5)[C@H](O)CC[C@]4(C)[C@H]3CC[C@]12C (stereo partly specified) | – | – | – | – | MA [1]: inactive
5 | C/C=C\C[C@H]1C2CC[C@H]3[C@@H]4CC[C@H]([C@H](C)CCCC(C)C)[C@@]4(C)CC[C@@H]3[C@@]2(C)CC[C@H]1O (stereo partly specified) | – | 72% | 26 µM | inactive | –
6 | CC(C)CCC[C@@H](C)[C@H]1CC[C@H]2[C@@H]3CCC4[C@H](Cc5ccc(C#N)cc5)[C@H](O)CC[C@]4(C)[C@H]3CC[C@]12C (stereo partly specified) | – | 55% | 9.9 µM | inactive | –
7 | C=C(C)C[C@H]1C2CC[C@H]3[C@@H]4CC[C@H]([C@H](C)CCCC(C)C)[C@@]4(C)CC[C@@H]3[C@@]2(C)CC[C@H]1O (stereo partly specified) | – | 124% | 2.8 µM | inactive | –
8 | CC(C)CCC[C@@H](C)[C@H]1CC[C@H]2[C@@H]3CCC4[C@H](Cc5ccc(C=O)cc5)[C@H](O)CC[C@]4(C)[C@H]3CC[C@]12C (stereo partly specified) | inactive | – | – | – | –
9 | CC(C)CCC[C@@H](C)[C@H]1CC[C@H]2[C@@H]3CC[C@H]4[C@H](Cc5ccccc5)C(=O)CC[C@]4(C)[C@H]3CC[C@]12C | – | – | – | – | Total cholesterol (Cricetinae gen. sp. [8]): 312 mg/dL; Relative change (Mesocricetus auratus [9]): -15%

Second part, led by results:

Row | EC30 [1] | MA [3] | EC30 [4] | Structure (SMILES) | Activity (CHO [2]) | further results
10 | inactive | – | – | CC(C)=CC[C@H]1C2CC[C@H]3[C@@H]4CC[C@H]([C@H](C)CCCC(C)C)[C@@]4(C)CC[C@@H]3[C@@]2(C)CC[C@H]1O (stereo partly specified) | – | –
11 | – | 58% | 12 µM | CC(C)CCC[C@@H](C)[C@H]1CC[C@H]2[C@@H]3CCC4[C@H](Cc5ccc(C(F)(F)F)cc5)[C@H](O)CC[C@]4(C)[C@H]3CC[C@]12C (stereo partly specified) | inactive | –
12 | inactive | – | – | C=C(Cl)C[C@H]1C2CC[C@H]3[C@@H]4CC[C@H]([C@H](C)CCCC(C)C)[C@@]4(C)CC[C@@H]3[C@@]2(C)CC[C@@H]1O (stereo partly specified) | – | –
13 | inactive | – | – | C=CC[C@@H]1C[C@@]2(C)C(CC[C@H]3[C@@H]4CC[C@H]([C@H](C)CCCC(C)C)[C@@]4(C)CC[C@@H]32)[C@H](CC=C)[C@@H]1O (stereo partly specified) | – | –
14 | – | 48% | 14 µM | COC(=O)c1ccc(C[C@H]2C3CC[C@H]4[C@@H]5CC[C@H]([C@H](C)CCCC(C)C)[C@@]5(C)CC[C@@H]4[C@@]3(C)CC[C@H]2O)cc1 (stereo partly specified) | inactive | –
15 | inactive | – | – | CC(C)CCC[C@@H](C)[C@H]1CC[C@H]2[C@@H]3CCC4[C@H](Cc5ccc(OCc6ccccc6)cc5)[C@H](O)CC[C@]4(C)[C@H]3CC[C@]12C (stereo partly specified) | – | –
16 | inactive | – | – | CC(C)CCC[C@@H](C)[C@H]1CC[C@H]2[C@@H]3CCC4[C@H](Cc5cccc(F)c5F)[C@H](O)CC[C@]4(C)[C@H]3CC[C@]12C (stereo partly specified) | – | –
17 | inactive | – | – | C#CC[C@H]1C2CC[C@H]3[C@@H]4CC[C@H]([C@H](C)CCCC(C)C)[C@@]4(C)CC[C@@H]3[C@@]2(C)CC[C@H]1O (stereo partly specified) | – | –
18 | inactive | – | – | CC(C)CCC[C@@H](C)[C@H]1CC[C@H]2[C@@H]3CCC4[C@H](Cc5ccc(C(=O)O)cc5)[C@H](O)CC[C@]4(C)[C@H]3CC[C@]12C (stereo partly specified) | – | –
19 | inactive | – | – | CC(C)CCC[C@@H](C)[C@H]1CC[C@H]2[C@@H]3CCC4[C@H](Cc5ccc(F)cc5F)[C@H](O)CC[C@]4(C)[C@H]3CC[C@]12C (stereo partly specified) | – | –
20 | – | 88% | 20 µM | CCCC[C@H]1C2CC[C@H]3[C@@H]4CC[C@H]([C@H](C)CCCC(C)C)[C@@]4(C)CC[C@@H]3[C@@]2(C)CC[C@H]1O (stereo partly specified) | inactive | –
21 | inactive | – | – | C=CC[C@H]1C[C@H]2[C@@H]3CC[C@H]([C@H](C)CCCC(C)C)[C@@]3(C)CC[C@@H]2[C@@]2(C)CC[C@@H](O)CC12 (stereo partly specified) | – | –
